pIC50, pKd: −log10 of the molar value. Calls of active or inactive are those of the source. No cut-off for these calls is given here.
Key:
[1] = biological target: T1, C-C chemokine receptor type 5 (Homo sapiens, UniProt P51681); experiment: Displacement of [125I]MIP-1beta from CCR5 in IL-10-stimulated human monocytes; format: cell-based
[2] = Half life in human in repeated dosing regimen; format: ADME, organism-based; settings: in vivo
[3] = test system: Human immunodeficiency virus 1; experiment: Antiviral activity against HIV-1 ADA infected in PHA-stimulated human PBMC cells assessed as viral p24 core protein level after 7 days by ELISA; format: functional, organism-based; settings: Human immunodeficiency virus 1, ADA, 168 h
How it was run: (§1)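 Human PBMC activated with PHA, then infected with HIV-1 (ADA or BaL strain). Infectivity was read as viral p24 core protein in the culture supernatants.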

[4] = test system: Human immunodeficiency virus 1; experiment: Antiviral activity against HIV-1 BaL infected in PHA-stimulated human PBMC cells assessed as viral p24 core protein level after 7 days by ELISA; format: functional, organism-based; settings: Human immunodeficiency virus 1, BaL, 168 h; how it was run: as §1
[5] = biological target: T1, C-C chemokine receptor type 5; experiment: Activation of CCR5 in human PBMC cells; format: cell-based
[6] = biological target: T1, C-C chemokine receptor type 5; experiment: Antagonist activity at CCR5 assessed as inhibition of intracellular calcium mobilization; format: functional, cell-based
[7] = biological target: T1, C-C chemokine receptor type 5; experiment: Antagonist activity at CCR5 assessed as inhibition of ERK phosphorylation; format: functional
[8] = biological target: T1, C-C chemokine receptor type 5; experiment: Antagonist activity at CCR5 assessed as inhibition of receptor internalization; format: functional
[9] = test system: Human immunodeficiency virus 1; experiment: Antiviral activity against HIV-1 R5 clade A infected in human PBMC cells; format: functional; settings: Human immunodeficiency virus 1, R5 clade A
[10] = test system: Human immunodeficiency virus 1; experiment: Antiviral activity against HIV-1 R5 clade B infected in human PBMC cells; format: functional; settings: Human immunodeficiency virus 1, R5 clade B
[11] = test system: Human immunodeficiency virus 1; experiment: Antiviral activity against HIV-1 R5 clade C infected in human PBMC cells; format: functional; settings: Human immunodeficiency virus 1, R5 clade C
[12] = test system: Human immunodeficiency virus 1; experiment: Antiviral activity against HIV-1 R5 clade D infected in human PBMC cells; format: functional; settings: Human immunodeficiency virus 1, R5 clade D
[13] = test system: Human immunodeficiency virus 1; experiment: Antiviral activity against HIV-1 R5 clade E infected in human PBMC cells; format: functional; settings: Human immunodeficiency virus 1, R5 clade E
[14] = test system: Human immunodeficiency virus 1; experiment: Antiviral activity against HIV-1 R5 clade F infected in human PBMC cells; format: functional; settings: Human immunodeficiency virus 1, R5 clade F
[15] = test system: Human immunodeficiency virus 1; experiment: Antiviral activity against HIV-1 R5 clade G infected in human PBMC cells; format: functional; settings: Human immunodeficiency virus 1, R5 clade G
[16] = test system: Human immunodeficiency virus 1; experiment: Antiviral activity against HIV-1 R5 clade J infected in human PBMC cells; format: functional; settings: Human immunodeficiency virus 1, R5 clade J
[17] = test system: Human immunodeficiency virus 1; experiment: Antiviral activity against HIV-1 X4 infected in PBMC cells; format: functional, organism-based
[18] = biological target: Voltage-gated inwardly rectifying potassium channel KCNH2 (Homo sapiens, UniProt Q12809); experiment: Inhibition of human hERG
How it was run: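 hERG potassium current was measured by patch clamp, and IC50 was derived from current inhibition.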

[19] = Protein binding in human serum assessed as fraction unbound; format: ADME, cell-free
[20] = biological target: Cytochrome P450 3A4 (Homo sapiens, UniProt P08684); experiment: Inhibition of CYP3A4; format: ADME
[21] = biological target: Cytochrome P450 2D6 (Homo sapiens, UniProt P10635); experiment: Inhibition of CYP2D6; format: ADME
[22] = biological target: T2, Cytochrome P450 1A2 (Homo sapiens, UniProt P05177); experiment: Inhibition of CYP1A2; format: ADME
T2 sequence (P05177 whole entry): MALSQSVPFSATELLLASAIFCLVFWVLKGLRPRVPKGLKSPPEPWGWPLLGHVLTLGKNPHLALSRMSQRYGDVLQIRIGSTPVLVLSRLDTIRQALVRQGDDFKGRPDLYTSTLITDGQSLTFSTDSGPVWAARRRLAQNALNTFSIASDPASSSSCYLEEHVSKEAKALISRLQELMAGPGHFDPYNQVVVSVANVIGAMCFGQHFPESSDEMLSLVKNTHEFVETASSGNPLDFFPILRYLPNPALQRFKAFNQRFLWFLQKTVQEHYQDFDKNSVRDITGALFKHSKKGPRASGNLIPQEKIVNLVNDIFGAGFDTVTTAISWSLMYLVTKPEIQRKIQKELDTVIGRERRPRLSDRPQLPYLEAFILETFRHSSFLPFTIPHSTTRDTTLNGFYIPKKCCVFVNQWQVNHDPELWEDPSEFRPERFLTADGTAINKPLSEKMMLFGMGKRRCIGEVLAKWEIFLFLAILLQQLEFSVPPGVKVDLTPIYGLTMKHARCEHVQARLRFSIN

[23] = biological target: Cytochrome P450 2C9 (Homo sapiens, UniProt P11712); experiment: Inhibition of CYP2C9; format: ADME
[24] = biological target: Cytochrome P450 2C19 (Homo sapiens, UniProt P33261); experiment: Inhibition of CYP2C19; format: ADME
[25] = Systemic clearance in rat at 1 mg/kg, iv; format: ADME, organism-based; set-up: dose 1 mg/kg, route intravenous; settings: in vivo
[26] = test system: Rattus norvegicus; experiment: Volume of distribution in rat at 1 mg/kg, iv; format: ADME, organism-based; set-up: dose 1 mg/kg, route intravenous; settings: in vivo
[27] = Half life in rat at 1 mg/kg, iv; format: ADME, organism-based; set-up: dose 1 mg/kg, route intravenous; settings: in vivo
[28] = AUC in rat at 1 mg/kg, iv; format: ADME, organism-based; set-up: dose 1 mg/kg, route intravenous; settings: plasma
[29] = Systemic clearance in dog at 1 mg/kg, iv; format: ADME, organism-based, Canis lupus familiaris; set-up: dose 1 mg/kg, route intravenous; settings: in vivo
[30] = test system: Canis familiaris; experiment: Volume of distribution in dog at 1 mg/kg, iv; format: ADME, organism-based, Canis lupus familiaris; set-up: dose 1 mg/kg, route intravenous; settings: in vivo
[31] = Half life in dog at 1 mg/kg, iv; format: ADME, organism-based, Canis lupus familiaris; set-up: dose 1 mg/kg, route intravenous; settings: in vivo
[32] = AUC in dog at 1 mg/kg, iv; format: ADME, organism-based, Canis lupus familiaris; set-up: dose 1 mg/kg, route intravenous; settings: plasma
[33] = Tmax in rat at 20 mg/kg, po; format: ADME, organism-based; set-up: dose 20 mg/kg, route oral; settings: in vivo
[34] = Cmax in rat at 20 mg/kg, po; format: ADME, organism-based; set-up: dose 20 mg/kg, route oral; settings: in vivo
[35] = Plasma concentration in rat at 20 mg/kg, po after 24 hrs; format: ADME, organism-based; set-up: dose 20 mg/kg, route oral
[36] = Half life in rat at 20 mg/kg, po; format: ADME, organism-based; set-up: dose 20 mg/kg, route oral; settings: in vivo
[37] = AUC in rat at 20 mg/kg, po; format: ADME, organism-based; set-up: dose 20 mg/kg, route oral; settings: plasma
[38] = Oral bioavailability in rat at 20 mg/kg; format: ADME, organism-based; settings: in vivo
[39] = Tmax in dog at 20 mg/kg, po; format: ADME, organism-based, Canis lupus familiaris; set-up: dose 20 mg/kg, route oral; settings: in vivo
[40] = Cmax in dog at 20 mg/kg, po; format: ADME, organism-based, Canis lupus familiaris; set-up: dose 20 mg/kg, route oral; settings: in vivo
[41] = Half life in dog at 20 mg/kg, po; format: ADME, organism-based, Canis lupus familiaris; set-up: dose 20 mg/kg, route oral; settings: in vivo
[42] = AUC in dog at 20 mg/kg, po; format: ADME, organism-based, Canis lupus familiaris; set-up: dose 20 mg/kg, route oral; settings: plasma
[43] = Oral bioavailability in dog at 20 mg/kg; format: ADME, organism-based, Canis lupus familiaris; settings: in vivo
[44] = Permeability across basolateral to apical side in human Caco2 cells; format: ADME, cell-based; settings: Caco-2, read-out: permeability
[45] = Induction of Cytochrome P450 up to 30 uM; format: ADME

T1 sequence (P51681 whole entry): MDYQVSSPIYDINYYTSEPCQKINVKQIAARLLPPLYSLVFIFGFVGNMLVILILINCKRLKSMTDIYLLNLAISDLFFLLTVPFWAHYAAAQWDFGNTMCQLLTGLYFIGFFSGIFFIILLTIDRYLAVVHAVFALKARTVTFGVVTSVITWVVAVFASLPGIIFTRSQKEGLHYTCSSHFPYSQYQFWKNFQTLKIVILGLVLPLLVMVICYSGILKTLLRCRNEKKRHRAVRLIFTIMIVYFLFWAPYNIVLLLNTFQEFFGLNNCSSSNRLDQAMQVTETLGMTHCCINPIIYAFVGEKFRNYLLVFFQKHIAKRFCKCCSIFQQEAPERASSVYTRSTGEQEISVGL
Cytochrome P450 2D6, sequence (P10635 whole entry): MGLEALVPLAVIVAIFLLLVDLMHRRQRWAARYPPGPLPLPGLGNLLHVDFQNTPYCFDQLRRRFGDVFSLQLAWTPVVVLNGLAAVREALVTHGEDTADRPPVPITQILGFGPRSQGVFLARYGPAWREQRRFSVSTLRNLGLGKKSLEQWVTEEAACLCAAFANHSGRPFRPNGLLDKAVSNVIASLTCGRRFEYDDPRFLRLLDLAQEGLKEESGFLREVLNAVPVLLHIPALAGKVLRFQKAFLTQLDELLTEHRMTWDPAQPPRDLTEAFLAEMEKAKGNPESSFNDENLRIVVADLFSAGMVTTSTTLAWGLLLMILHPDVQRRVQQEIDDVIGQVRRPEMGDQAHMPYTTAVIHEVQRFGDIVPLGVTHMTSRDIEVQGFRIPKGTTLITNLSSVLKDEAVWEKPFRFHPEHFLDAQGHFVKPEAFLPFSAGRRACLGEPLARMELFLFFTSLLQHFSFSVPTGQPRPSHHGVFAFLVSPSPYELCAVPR
Cytochrome P450 2C9, sequence (P11712 whole entry): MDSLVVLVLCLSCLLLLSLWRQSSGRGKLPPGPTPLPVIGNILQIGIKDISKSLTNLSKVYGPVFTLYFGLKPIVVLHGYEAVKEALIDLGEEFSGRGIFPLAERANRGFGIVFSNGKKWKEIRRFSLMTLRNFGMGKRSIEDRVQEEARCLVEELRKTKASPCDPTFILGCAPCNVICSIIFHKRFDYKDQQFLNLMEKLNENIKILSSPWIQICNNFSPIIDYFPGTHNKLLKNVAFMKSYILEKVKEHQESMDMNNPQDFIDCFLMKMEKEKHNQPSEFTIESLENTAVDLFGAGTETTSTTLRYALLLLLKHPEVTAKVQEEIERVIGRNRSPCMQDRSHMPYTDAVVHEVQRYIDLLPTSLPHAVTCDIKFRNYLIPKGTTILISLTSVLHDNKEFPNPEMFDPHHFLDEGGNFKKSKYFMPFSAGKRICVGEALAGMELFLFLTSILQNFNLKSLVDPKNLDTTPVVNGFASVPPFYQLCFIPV
Voltage-gated inwardly rectifying potassium channel KCNH2, sequence (Q12809 whole entry): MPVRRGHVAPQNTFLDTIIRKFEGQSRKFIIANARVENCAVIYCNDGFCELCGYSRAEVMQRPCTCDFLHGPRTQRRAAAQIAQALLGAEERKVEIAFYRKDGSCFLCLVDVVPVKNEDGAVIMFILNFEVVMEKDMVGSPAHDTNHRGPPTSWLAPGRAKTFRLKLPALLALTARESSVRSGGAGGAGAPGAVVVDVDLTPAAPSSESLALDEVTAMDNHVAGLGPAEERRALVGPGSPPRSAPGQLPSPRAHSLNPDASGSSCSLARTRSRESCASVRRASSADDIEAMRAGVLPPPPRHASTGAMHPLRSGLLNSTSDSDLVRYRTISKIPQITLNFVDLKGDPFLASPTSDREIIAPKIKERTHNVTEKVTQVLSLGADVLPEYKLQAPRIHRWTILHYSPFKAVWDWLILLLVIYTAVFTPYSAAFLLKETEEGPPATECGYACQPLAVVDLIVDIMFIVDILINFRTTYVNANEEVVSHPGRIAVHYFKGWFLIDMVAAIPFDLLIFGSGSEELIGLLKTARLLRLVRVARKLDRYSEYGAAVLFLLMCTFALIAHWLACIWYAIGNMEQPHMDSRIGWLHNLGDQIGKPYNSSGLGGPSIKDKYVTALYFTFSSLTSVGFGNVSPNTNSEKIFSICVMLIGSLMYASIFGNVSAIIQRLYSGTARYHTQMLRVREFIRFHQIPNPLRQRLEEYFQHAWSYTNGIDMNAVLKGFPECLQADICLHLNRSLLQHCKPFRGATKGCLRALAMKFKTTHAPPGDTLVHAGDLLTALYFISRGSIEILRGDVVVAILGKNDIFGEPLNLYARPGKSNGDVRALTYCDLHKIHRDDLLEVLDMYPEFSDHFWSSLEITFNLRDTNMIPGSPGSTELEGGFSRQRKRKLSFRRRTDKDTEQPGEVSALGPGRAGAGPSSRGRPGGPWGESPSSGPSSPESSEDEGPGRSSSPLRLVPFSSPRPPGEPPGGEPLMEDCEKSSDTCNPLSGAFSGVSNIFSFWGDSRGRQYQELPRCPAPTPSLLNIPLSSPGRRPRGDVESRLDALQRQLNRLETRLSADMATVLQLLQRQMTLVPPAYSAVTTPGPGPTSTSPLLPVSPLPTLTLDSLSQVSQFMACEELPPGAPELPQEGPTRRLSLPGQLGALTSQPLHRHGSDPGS
Cytochrome P450 2C19, sequence (P33261 whole entry): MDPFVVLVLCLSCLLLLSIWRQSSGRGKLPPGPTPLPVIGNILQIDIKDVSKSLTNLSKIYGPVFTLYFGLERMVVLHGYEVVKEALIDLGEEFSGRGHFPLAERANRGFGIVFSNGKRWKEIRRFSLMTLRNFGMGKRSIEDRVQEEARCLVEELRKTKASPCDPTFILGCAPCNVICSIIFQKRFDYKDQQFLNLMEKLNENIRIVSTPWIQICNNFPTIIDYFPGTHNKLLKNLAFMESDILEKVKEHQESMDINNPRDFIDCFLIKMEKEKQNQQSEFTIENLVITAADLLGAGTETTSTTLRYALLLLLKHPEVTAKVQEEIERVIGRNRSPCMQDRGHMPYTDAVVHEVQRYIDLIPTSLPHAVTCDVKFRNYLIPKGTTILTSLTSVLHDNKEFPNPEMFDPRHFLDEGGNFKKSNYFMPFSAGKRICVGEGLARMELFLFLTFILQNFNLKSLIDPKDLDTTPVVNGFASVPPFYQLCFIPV
Cytochrome P450 3A4, sequence (P08684 whole entry): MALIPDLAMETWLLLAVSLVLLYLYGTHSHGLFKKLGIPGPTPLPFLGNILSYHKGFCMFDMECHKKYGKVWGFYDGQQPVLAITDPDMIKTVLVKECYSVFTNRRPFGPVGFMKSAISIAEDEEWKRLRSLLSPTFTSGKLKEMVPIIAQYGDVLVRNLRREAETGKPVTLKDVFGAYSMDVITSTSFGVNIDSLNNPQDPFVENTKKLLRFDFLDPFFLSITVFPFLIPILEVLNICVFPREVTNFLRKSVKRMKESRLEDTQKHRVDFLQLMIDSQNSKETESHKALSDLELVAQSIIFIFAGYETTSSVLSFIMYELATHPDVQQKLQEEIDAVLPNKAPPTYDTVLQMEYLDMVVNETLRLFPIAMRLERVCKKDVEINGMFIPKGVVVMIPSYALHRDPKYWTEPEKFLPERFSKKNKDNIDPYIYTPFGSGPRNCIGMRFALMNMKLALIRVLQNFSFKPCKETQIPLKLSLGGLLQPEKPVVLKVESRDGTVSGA

With `Cc1ncnc(C)c1C(=O)N1CCC(C)(N2CCN([C@H]3c4ccc(C(F)(F)F)cc4C[C@@H]3O)[C@@H](C)C2)CC1` the pIC50 [1] was < 6.00.
With `COC[C@@H](c1ccc(C(F)(F)F)cc1)N1CCN(C2(C)CCN(C(=O)c3c(C)ncnc3C)CC2)C[C@@H]1C` [VICRIVIROC] the half-life [2] was 28 h, the pIC50 [3] was 9.25 and the pIC50 [4] was 9.64.
`Cc1ncnc(C)c1C(=O)N1CCC(C)(N2CCN([C@@H]3c4ccc(C(F)(F)F)cc4C[C@H]3O)[C@@H](C)C2)CC1` gave a pIC50 [1] of 6.68.
For `CO[C@@H]1Cc2cc(C(F)(F)F)ccc2[C@H]1N1CCN(C2(C)CCN(C(=O)c3c(C)ncnc3C)CC2)C[C@@H]1C`, the pIC50 [1] was 8.34, the pIC50 [3] was 7.92 and the pIC50 [4] was 7.96.
For `Cc1ncnc(C)c1C(=O)N1CCC(C)(N2CCN(C3CCc4cc(Br)ccc43)[C@@H](C)C2)CC1` (mixture of isomers), the pIC50 [1] was 6.72.
In the case of `CO[C@H]1Cc2cc(C(F)(F)F)ccc2[C@@H]1N1CCN(C2(C)CCN(C(=O)c3c(C)ncnc3C)CC2)C[C@@H]1C`, the pIC50 [1] was < 6.00.
With `Cc1ncnc(C)c1C(=O)N1CCC(C)(N2CCN(C3CCc4cc(C(F)(F)F)ccc43)[C@@H](C)C2)CC1` (single isomer, unassigned) the pIC50 [1] was 8.30 and the pIC50 [4] was 7.72.
`CCO[C@@H]1Cc2cc(C(F)(F)F)ccc2[C@H]1N1CCN(C2(C)CCN(C(=O)c3c(C)ncnc3C)CC2)C[C@@H]1C` [INCB-9471] gave a pKd [5] of 8.51, a pIC50 [6] of 7.80 and a pIC50 [7] of 8.52. It also gave a pIC50 [8] of 8.82, an IC90 [9] of 9 nM and an IC90 [10] of 9 nM. It also gave an IC90 [11] of 9 nM, an IC90 [12] of 9 nM and an IC90 [13] of 9 nM. The IC90 [14] was 9 nM, the IC90 [15] was 9 nM and the IC90 [16] was 9 nM. The Activity [17] was “inactive”, the pIC50 [18] was 5.35 and the fraction unbound [19] was 0.16. For the same compound, the pIC50 [20] was < 4.60, the pIC50 [21] was < 4.60 and the pIC50 [22] was < 4.60. For the same compound, the pIC50 [23] was < 4.60, the pIC50 [24] was < 4.60 and the clearance [25] was 10.3 mL/min/kg. It also gave a Vd [26] of 4.1 L/kg, a half-life [27] of 6 h and an AUC [28] of 2.9 µM·h. It also gave a clearance [29] of 3.33 mL/min/kg, a Vd [30] of 3.8 L/kg and a half-life [31] of 11 h. For the same compound, the AUC [32] was 7.85 µM·h, the Tmax [33] was 3 h and the Cmax [34] was 4.07 µM. For the same compound, the concentration at 24 h [35] was 1.09 µM, the half-life [36] was 12 h and the AUC [37] was 55.2 µM·h. It also gave a bioavailability [38] of 100%, a Tmax [39] of 0.5 h and a Cmax [40] of 14 µM. The half-life [41] was 17 h, the AUC [42] was 150 µM·h and the bioavailability [43] was 95%. The Papp B→A [44] was 16.5 ×10⁻⁶ cm/s, the Activity [45] was “Not Active” and the half-life [2] was 58 h. It also gave a pIC50 [1] of 8.19, a pIC50 [3] of 9.44 and a pIC50 [4] of 9.80.
`Cc1ncnc(C)c1C(=O)N1CCC(C)(N2CCN(C3CCc4cc(Br)ccc43)[C@@H](C)C2)CC1` (single isomer, unassigned; diastereomer 1) gave a pIC50 [1] of 8.41 and a pIC50 [4] of 6.48.
With `CCO[C@H]1Cc2cc(C(F)(F)F)ccc2[C@@H]1N1CCN(C2(C)CCN(C(=O)c3c(C)ncnc3C)CC2)C[C@@H]1C` the pIC50 [1] was < 6.00.

— ChEMBL document CHEMBL1687698, “Discovery of INCB9471, a Potent, Selective, and Orally Bioavailable CCR5 Antagonist with Potent Anti-HIV-1 Activity” (ACS Med Chem Lett, 2010)
